Data published in ChEMBL document CHEMBL4325893, “Synthesis and antibacterial profiles of targeted triclosan derivatives” (2019).
Converted amounts (≈) assume the structure as drawn.

Columns and labels:
Aeromonas hydrophila = assay: Antibacterial activity against Aeromonas hydrophila OCC 778 after 18 hrs; format: functional; settings: OCC 778, 18 h
Summary of the method: (§1)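 Broth microdilution in Nutrient Broth No. 2; stocks in ethanol diluted to 0.01–128 µg/ml (triclosan) or 0.25–256 µg/ml (glycosides). Overnight 37 °C NB2 cultures diluted 1 in 10^4 in saline and added to the dilutions. Incubation at 37 °C with agitation, OD read every 15 min; MIC is the lowest concentration preventing any OD rise after 18 h.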

Citrobacter freundii [1] = assay: Antibacterial activity against Citrobacter freundii OCC 851 after 18 hrs; format: functional; settings: OCC 851, 18 h; summary of the method: as §1
Cronobacter sakazakii = assay: Antibacterial activity against Cronobacter sakazakii 29544 after 18 hrs; format: functional; settings: Cronobacter sakazakii, 29544, 18 h; summary of the method: as §1
Klebsiella aerogenes [2] = assay: Antibacterial activity against Enterobacter aerogenes ATCC 13048 after 18 hrs; format: functional; settings: ATCC 13048, 18 h; summary of the method: as §1
[3] = Antibacterial activity against Enterobacter cloacae ATCC 13047 after 18 hrs; format: functional, Enterobacter cloacae subsp. cloacae; settings: ATCC 13047, 18 h; summary of the method: as §1
Escherichia coli [4] = assay: Antibacterial activity against Escherichia coli ATCC 8739 after 18 hrs; format: functional; settings: ATCC 8739, 18 h; summary of the method: as §1
Escherichia coli [5] = assay: Antibacterial activity against Escherichia coli ATCC 10536 after 18 hrs; format: functional; settings: ATCC 10536, 18 h; summary of the method: as §1
Escherichia coli [6] = assay: Antibacterial activity against Escherichia coli ATCC 11775 after 18 hrs; format: functional; summary of the method: as §1
Escherichia coli [7] = assay: Antibacterial activity against Escherichia coli ATCC 25922 after 18 hrs; format: functional; settings: ATCC 25922, 18 h; summary of the method: as §1
Escherichia coli [8] = assay: Antibacterial activity against Escherichia coli ATCC 35218 after 18 hrs; format: functional; settings: ATCC 35218, 18 h; summary of the method: as §1
Escherichia coli [9] = assay: Antibacterial activity against Escherichia coli 700728 after 18 hrs; format: functional; settings: Escherichia coli, 700728, 18 h; summary of the method: as §1
Escherichia coli [10] = assay: Antibacterial activity against Escherichia coli NCTC 13216 after 18 hrs; format: functional; settings: NCTC 13216, 18 h; summary of the method: as §1
Escherichia coli [11] = assay: Antibacterial activity against Escherichia coli OCC 122 after 18 hrs; format: functional; settings: OCC 122, 18 h; summary of the method: as §1
Escherichia hermannii = assay: Antibacterial activity against Escherichia hermannii 33650 after 18 hrs; format: functional; settings: Atlantibacter hermannii, 33650, 18 h; summary of the method: as §1
Hafnia alvei = assay: Antibacterial activity against Hafnia alvei 13337 after 18 hrs; format: functional; settings: Hafnia alvei, 13337, 18 h; summary of the method: as §1
Klebsiella aerogenes [12] = assay: Antibacterial activity against Klebsiella aerogenes NCTC 8167 after 18 hrs; format: functional; settings: NCTC 8167, 18 h; summary of the method: as §1
Klebsiella pneumoniae [13] = assay: Antibacterial activity against Klebsiella pneumoniae ATCC 10031 after 18 hrs; format: functional; settings: ATCC 10031, 18 h; summary of the method: as §1
Proteus mirabilis = assay: Antibacterial activity against Proteus mirabilis ATCC 12453 after 18 hrs; format: functional; settings: ATCC 12453, 18 h; summary of the method: as §1
Proteus vulgaris = assay: Antibacterial activity against Proteus vulgaris OCC 195 after 18 hrs; format: functional; settings: OCC 195, 18 h; summary of the method: as §1
Pseudomonas aeruginosa = assay: Antibacterial activity against Pseudomonas aeruginosa ATCC 27853 after 18 hrs; format: functional; settings: ATCC 27853, 18 h; summary of the method: as §1
Klebsiella pneumoniae [14] = assay: Antibacterial activity against Klebsiella pneumoniae ATCC 13883 after 18 hrs; format: functional; settings: ATCC 13883, 18 h; summary of the method: as §1
Citrobacter freundii [15] = assay: Antibacterial activity against Citrobacter freundii 8090 after 18 hrs; format: functional; settings: Citrobacter freundii, 8090, 18 h; summary of the method: as §1
Serratia marcescens = assay: Antibacterial activity against Serratia marcescens OCC 217 after 18 hrs; format: functional; settings: OCC 217, 18 h; summary of the method: as §1
Bacillus cereus = assay: Antibacterial activity against Bacillus cereus ATCC 14579 after 18 hrs; format: functional; settings: ATCC 14579, 18 h; summary of the method: as §1
Bacillus subtilis = assay: Antibacterial activity against Bacillus subtilis NCTC 10073 after 18 hrs; format: functional; settings: NCTC 10073, 18 h; summary of the method: as §1
Enterococcus faecalis [16] = assay: Antibacterial activity against Enterococcus faecalis ATCC 29212 after 18 hrs; format: functional; settings: ATCC 29212, 18 h; summary of the method: as §1
Enterococcus faecalis [17] = assay: Antibacterial activity against Enterococcus faecalis ATCC 33186 after 18 hrs; format: functional; settings: ATCC 33186, 18 h; summary of the method: as §1
Enterococcus faecium = assay: Antibacterial activity against Enterococcus faecium ATCC 19434 after 18 hrs; format: functional; settings: ATCC 19434, 18 h; summary of the method: as §1

Which results are given for `O[C@@H]1[C@H](Oc2cc(Cl)ccc2Oc2ccc(Cl)cc2Cl)OC[C@@H](O)[C@H]1O`?
MIC (Aeromonas hydrophila): > 256 µg/mL; MIC (Citrobacter freundii [1]): 64 µg/mL (≈ 152 µM); MIC (Cronobacter sakazakii): 128 µg/mL (≈ 304 µM); MIC (Klebsiella aerogenes [2]): 128 µg/mL (≈ 304 µM); MIC [3]: 16 µg/mL (≈ 37.9 µM); MIC (Escherichia coli [4]): 8 to 32 µg/mL (≈ 19 to 75.9 µM); MIC (Escherichia coli [5]): 8 to 32 µg/mL (≈ 19 to 75.9 µM); MIC (Escherichia coli [6]): 8 to 32 µg/mL (≈ 19 to 75.9 µM); MIC (Escherichia coli [7]): 8 to 32 µg/mL (≈ 19 to 75.9 µM); MIC (Escherichia coli [8]): 8 to 32 µg/mL (≈ 19 to 75.9 µM); MIC (Escherichia coli [9]): 8 to 32 µg/mL (≈ 19 to 75.9 µM); MIC (Escherichia coli [10]): 8 to 32 µg/mL (≈ 19 to 75.9 µM); MIC (Escherichia coli [11]): 8 to 32 µg/mL (≈ 19 to 75.9 µM); MIC (Escherichia hermannii): 32 µg/mL (≈ 75.9 µM); MIC (Hafnia alvei): 4 µg/mL (≈ 9.49 µM); MIC (Klebsiella aerogenes [12]): 32 µg/mL (≈ 75.9 µM); MIC (Klebsiella pneumoniae [13]): 4 µg/mL (≈ 9.49 µM); MIC (Proteus mirabilis): 32 µg/mL (≈ 75.9 µM); MIC (Proteus vulgaris): 128 µg/mL (≈ 304 µM); MIC (Pseudomonas aeruginosa): > 256 µg/mL; MIC (Klebsiella pneumoniae [14]): 4 µg/mL (≈ 9.49 µM); MIC (Citrobacter freundii [15]): 64 µg/mL (≈ 152 µM); MIC (Serratia marcescens): > 256 µg/mL; MIC (Bacillus cereus): 128 µg/mL (≈ 304 µM); MIC (Bacillus subtilis): 128 µg/mL (≈ 304 µM); MIC (Enterococcus faecalis [16]): 256 µg/mL (≈ 607 µM); MIC (Enterococcus faecalis [17]): 256 µg/mL (≈ 607 µM); MIC (Enterococcus faecium): 256 µg/mL (≈ 607 µM)
